# Like-named read-outs stand apart in the source and are kept apart here.
# Key:
# [1] = 2008, cited from earlier work
# [2] = comparison value, no reference given; cited from earlier work
# [3] = Saturation solubility, shake-flask in buffers, HPLC; format: physicochemical
# Outline: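 Shake-flask method: excess test compound was placed in 1.0 mL citrate, HEPES or phosphate buffer at pH 2.0–8.0 and shaken 24 h at 25.0 ± 0.1 °C, 1500 rpm. Suspensions then stood unshaken overnight before centrifugation. Supernatants were filtered (0.1 µm) and measured by reverse-phase C18 HPLC at 242 nm.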
# [4] = Partition coefficient in octanol:water system; format: physicochemical; conditions: pH 7.0
# Outline: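 Test compound (1.0 mg) was added to 4.0 mL of a 1:1 octanol:water mixture at pH 7.0 and shaken vigorously for 30 min. Phases were separated by centrifugation, passed through 0.1 µm filters and quantified by reverse-phase C18 HPLC (90% acetonitrile, 242 nm).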
# [5] = system: Caco-2 monolayers; test: Bidirectional permeability in Caco-2 monolayers; format: in vitro ADME
# [6] = Parallel artificial membrane permeability assay; format: in vitro ADME; conditions: PAMPA, pH 7.4, 4 h
# [7] = Noncompartmental pharmacokinetics after oral administration; format: in vivo, Sprague–Dawley rats; conditions: rat
# Outline: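 Male Sprague–Dawley rats (240–350 g, n = 5/group) were fasted overnight and gavaged with 2% (w/v) test compound in ethanol/TPGS/water. Tail-vein plasma was sampled predose and 0.25–24 h, precipitated with acetonitrile, and run on C18 HPLC at 242 nm (nimesulide internal standard; 0.05–8.00 μg/mL calibration). Per-rat SHAM analysis used log-trapezoidal AUC, with CL = Dose/AUC.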
# [8] = Three-compartment model fit after i.v. administration; format: in vivo, Sprague–Dawley rats; conditions: rat, i.v. 5.0 mg/kg
# Outline: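 Rats received a tail-vein injection of 5.0 mg/kg in ethanol/TPGS/water vehicle. Plasma was taken from 0.017 to 24 h and assayed by HPLC. Concentration–time data were fitted by generalized least squares to three-compartment mass-balance differential equations, seeded with noncompartmental estimates. Parameters are reported with CV%; Vss was taken as the sum of the compartment volumes.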
# [9] = Simultaneous three-compartment model fit of i.v. and oral data; format: in vivo, Sprague–Dawley rats; conditions: rat
# Outline: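 Pooled i.v. (5.0 mg/kg) and oral (20, 40, 60 mg/kg gavage) rat plasma data were fitted simultaneously by generalized least squares with variance error models. The structural model had three compartments with combined zero-order/Michaelis–Menten limited systemic uptake. Models were discriminated by goodness-of-fit plots, residuals, SE, CV%, CI95% and lowest AIC.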
molecule,measurement,setting,value
"c1ccc2c(Cc3c[nH]c4ccccc34)c[nH]c2c1 [DIM, 3,3′-diindolylmethane]",Cmax,[1]; single 100 mg dose ref Reed et al.,0.032 µg/mL
same,Cmax,[1]; single 200 mg dose ref Reed et al.,0.104 µg/mL
same,Cmax,[1]; single 300 mg dose ref Reed et al.,0.108 µg/mL
same,Log K0/w,[2],≈ 4.0
"c1ccc(-c2ccc(C(c3c[nH]c4ccccc34)c3c[nH]c4ccccc34)cc2)cc1 [DIM-P, DIM-C-pPhC6H5]",aqueous solubility,"[3]; pH 2.0, 25 °C, 24 h shake-flask",0.28 ± 0.03 µg/mL
same,maximum aqueous solubility,"[3]; pH 8.0, 25 °C, 24 h shake-flask",0.73 ± 0.09 µg/mL
same,overall solubility,[3]; pH range 2–8,less than 1.0 μg/mL
same,experimental Log K0/w,[4],6.79 ± 0.12 and ≈ 7.0
same,Peff A–B,"[5]; Caco-2, apical pH 5",0.34 ± 0.06 × 10^−6 cm/s
same,Peff B–A,"[5]; Caco-2, apical pH 5",0.53 ± 0.08 × 10^−6 cm/s
same,Peff A–B,"[5]; Caco-2, apical pH 5.8",0.33 ± 0.07 × 10^−6 cm/s
same,Peff B–A,"[5]; Caco-2, apical pH 5.8",0.50 ± 0.06 × 10^−6 cm/s
same,Peff A–B,"[5]; Caco-2, apical pH 6.8",0.35 ± 0.06 × 10^−6 cm/s
same,Peff B–A,"[5]; Caco-2, apical pH 6.8",0.52 ± 0.07 × 10^−6 cm/s
same,"average Peff, B–A","[5]; Caco-2, basolateral to apical, average",0.51 ± 0.09 × 10^−6 cm/s
same,absorptive (A–B) versus secretive (B–A) transport,"[5]; bidirectional Caco-2, no active efflux",nearly unity
same,Biopharmaceutics Classification System (BCS) class,[5]; from low solubility and low permeability,Class IV
same,donor-to-receptor apparent permeability (Papp),[6]; stirred water layer,2.69 ± 0.08 × 10^−6 cm/s
same,donor-to-receptor apparent permeability (Papp),[6]; unstirred water layer,0.58 ± 0.07 × 10^−6 cm/s
same,AUC0–24h /Dose,[7]; oral 20 mg/kg,2.28 ± 0.46 (min/L) *10^−3
same,AUMC0–24h,[7]; oral 20 mg/kg,250.45 ± 62.42 μg × min^2/mL
same,AUMC0–24h/Dose,[7]; oral 20 mg/kg,0.012 ± 0.003 min^2/mL
same,CL,[7]; oral 20 mg/kg,0.05191 ± 0.00389 L/h/kg
same,Cmax,[7]; oral 20 mg/kg,7.21 ± 1.19 µg/mL
same,Cmax/dose,[7]; oral 20 mg/kg,0.36 ± 0.06
same,FBIO (absolute bioavailability),[7]; oral 20 mg/kg,0.13 ± 0.03
same,MRT,[7]; oral 20 mg/kg,5.47 ± 0.64 h
same,Terminal t1/2,[7]; oral 20 mg/kg,6.91 ± 3.84 h
same,Vss,[7]; oral 20 mg/kg,0.49979 ± 0.223605 L/kg
same,time of maximum plasma level,[7]; oral 20 mg/kg,2 h
same,AUMC0–24h,[7]; oral 40 mg/kg,548.85 ± 207.09 μg × min^2/mL
same,AUMC0–24h/Dose,[7]; oral 40 mg/kg,0.014 ± 0.005 min^2/mL
same,CL,[7]; oral 40 mg/kg,0.04989 ± 0.00452 L/h/kg
same,Cmax,[7]; oral 40 mg/kg,11.27 ± 1.04 µg/mL
same,Cmax/dose,[7]; oral 40 mg/kg,0.28 ± 0.03
same,FBIO (absolute bioavailability),[7]; oral 40 mg/kg,0.12 ± 0.03
same,MRT,[7]; oral 40 mg/kg,6.29 ± 1.14 h
same,Terminal t1/2,[7]; oral 40 mg/kg,7.86 ± 3.12 h
same,Vss,[7]; oral 40 mg/kg,0.54861 ± 0.16478 L/kg
same,time of maximum plasma level,[7]; oral 40 mg/kg,2 h
same,AUC0–24h /Dose,[7]; oral 60 mg/kg,2.32 ± 0.46 (min/L) *10^−3
same,AUMC0–24h,[7]; oral 60 mg/kg,912.16 ± 299.02 μg × min^2/mL
same,AUMC0–24h/Dose,[7]; oral 60 mg/kg,0.015 ± 0.005 min^2/mL
same,CL,[7]; oral 60 mg/kg,0.05038 ± 0.00349 L/h/kg
same,Cmax,[7]; oral 60 mg/kg,17.86 ± 1.62 µg/mL
same,Cmax/dose,[7]; oral 60 mg/kg,0.30 ± 0.03
same,FBIO (absolute bioavailability),[7]; oral 60 mg/kg,0.13 ± 0.03
same,MRT,[7]; oral 60 mg/kg,6.43 ± 0.81 h
same,Terminal t1/2,[7]; oral 60 mg/kg,7.60 ± 2.34 h
same,Vss,[7]; oral 60 mg/kg,0.54239 ± 0.12804 L/kg
same,time of maximum plasma level,[7]; oral 60 mg/kg,3 h
same,absolute bioavailability,"[7]; oral, as stated in abstract",0.13 ± 0.06
same,apparent distributional phase,[8],< 2 h
same,VSS,[8]; secondary parameter,0.68285 L/kg
same,t1/2,[8]; secondary parameter,10.653 h
same,CLC,[8]; three compartment model,0.0444 L/h/kg
same,CLd1,[8]; three compartment model,0.0336 L/h/kg
same,CLd2,[8]; three compartment model,0.0174 L/h/kg
same,V1,[8]; three compartment model,0.64098 L/kg
same,V2,[8]; three compartment model,0.02822 L/kg
same,VC,[8]; three compartment model,0.01365 L/kg
same,zero-order absorption site access rate,[9]; oral 20 mg/kg,14 mg/h/kg
same,zero-order absorption site access rate,[9]; oral 40 mg/kg,28 mg/h/kg
same,zero-order absorption site access rate,[9]; oral 60 mg/kg,42 mg/h/kg
same,CLC,"[9]; simultaneous fit i.v. 5.0 and oral 20, 40, 60 mg/kg",0.0462 L/h/kg
same,Abmax (maximum absorption rate at saturation),[9]; simultaneous fit i.v. and oral,60.65 µg/min/kg
same,CLd1,[9]; simultaneous fit i.v. and oral,0.0364 L/h/kg
same,CLd2,[9]; simultaneous fit i.v. and oral,0.0191 L/h/kg
same,FBIO,[9]; simultaneous fit i.v. and oral,0.126
same,SD50 (amount of drug at the absorption site at 50% saturation),[9]; simultaneous fit i.v. and oral,8.6797 mg/kg
same,Tsite (time required for drug to reach absorption site),[9]; simultaneous fit i.v. and oral,85.20 min
same,V1,[9]; simultaneous fit i.v. and oral,0.64606 L/kg
same,V2,[9]; simultaneous fit i.v. and oral,0.0285 L/kg
same,VC,[9]; simultaneous fit i.v. and oral,0.0139 L/kg
Lucifer Yellow [reference compound],mean permeability of paracellular control,[5]; Caco-2 monolayer integrity control,< 1.5 nm/s

# From PMC3374645 (European Journal of Pharmaceutical Sciences, 2012)
